Data reported in ChEMBL document CHEMBL1154183, “Structure-based optimization of potent and selective inhibitors of the tyrosine kinase erythropoietin producing human hepatocellular carcinoma receptor B4 (EphB4)” (J Med Chem, 2009).

Key:
[1] = target: Mitogen-activated protein kinase 8 (Homo sapiens) (UniProt P45983); assay: Inhibition of JNK1 assessed as remaining enzyme activity at 3 uM relative to DMSO
Outline: (§1)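 Dundee kinase panel, radiometric: [γ-33P]ATP (800 cpm/pmol) at 5, 20 or 50 μM, at or below each kinase's ATP Km; 10 mM magnesium acetate; robotic, room temperature, 30 min. Reactions started with MgATP, stopped with orthophosphoric acid, spotted onto P81 filters. Inhibitor tested at a single concentration; mean % activity of duplicates relative to DMSO control.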

[2] = target: Mitogen-activated protein kinase 12 (Homo sapiens) (UniProt P53778); assay: Inhibition of p38-gamma assessed as remaining enzyme activity at 3 uM relative to DMSO
[3] = target: Ribosomal protein S6 kinase beta-1 (Homo sapiens) (UniProt P23443); assay: Inhibition of S6K1 assessed as remaining enzyme activity at 3 uM relative to DMSO
[4] = target: MAP kinase-activated protein kinase 5 (Homo sapiens) (UniProt Q8IW41); assay: Inhibition of PRAK assessed as remaining enzyme activity at 3 uM relative to DMSO
[5] = target: Serine/threonine-protein kinase Chk1 (Homo sapiens) (UniProt O14757); assay: Inhibition of CHK1 assessed as remaining enzyme activity at 3 uM relative to DMSO; outline: as §1
[6] = target: Serine/threonine-protein kinase Chk2 (Homo sapiens) (UniProt O96017); assay: Inhibition of CHK2 assessed as remaining enzyme activity at 3 uM relative to DMSO; outline: as §1
[7] = target: Glycogen synthase kinase-3 beta (Homo sapiens) (UniProt P49841); assay: Inhibition of GSK3-beta assessed as remaining enzyme activity at 3 uM relative to DMSO; outline: as §1
[8] = target: Serine/threonine-protein kinase PLK1 (Homo sapiens) (UniProt P53350); assay: Inhibition of PLK1 assessed as remaining enzyme activity at 3 uM relative to DMSO
[9] = Inhibition of AMPK assessed as remaining enzyme activity at 3 uM relative to DMSO
Outline: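 Panel assay run robotically at room temperature for 30 min with 10 mM magnesium acetate and [γ-33P]ATP (800 cpm/pmol) at 5, 20 or 50 μM, chosen per kinase to be at or below its ATP Km. Reactions were started with MgATP, stopped with orthophosphoric acid and spotted on P81 filters. Activity is the mean of duplicates at a single inhibitor concentration, as % of DMSO control.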

[10] = target: SRSF protein kinase 1 (Homo sapiens) (UniProt Q96SB4); assay: Inhibition of SRPK1 assessed as remaining enzyme activity at 3 uM relative to DMSO
[11] = target: Insulin-like growth factor 1 receptor (Homo sapiens) (UniProt P08069); assay: Inhibition of IGF-1R assessed as remaining enzyme activity at 3 uM relative to DMSO; outline: as §1
[12] = target: Tyrosine-protein kinase BTK (Homo sapiens) (UniProt Q06187); assay: Inhibition of BTK assessed as remaining enzyme activity at 3 uM relative to DMSO; outline: as §1
Ephrin type-A receptor 5 = Ephrin type-A receptor 5 (Homo sapiens, UniProt P54756); assay: Inhibition of EphA5 by [gamma33-P]ATP based assay
Outline: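 Radiometric [γ-33P]ATP kinase assay against Eph kinases, following a protocol similar to the Mg-acetate/MgATP filter-binding method.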

[13] = target: Inhibitor of nuclear factor kappa-B kinase subunit epsilon (Homo sapiens) (UniProt Q14164); assay: Inhibition of IKKepsilon assessed as remaining enzyme activity at 1 uM relative to DMSO; outline: as §1
[14] = target: NUAK family SNF1-like kinase 1 (Homo sapiens) (UniProt O60285); assay: Inhibition of NUAK1 assessed as remaining enzyme activity at 1 uM relative to DMSO
Outline: (§2)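 Radiometric kinase assay run robotically at room temperature for 30 min. Contained 10 mM magnesium acetate and [γ-33P]ATP (800 cpm/pmol) at 5, 20 or 50 μM, chosen per kinase to be at or below its ATP Km. Reactions were started with MgATP, stopped with orthophosphoric acid and spotted onto P81 filters. Result is mean % activity of duplicates at one inhibitor concentration versus DMSO control.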

[15] = target: Epithelial discoidin domain-containing receptor 1 (Homo sapiens) (UniProt Q08345); assay: Binding affinity to DDR1 assessed as percentage of kinase remaining bound to the bead at 1 uM by T7 phage display based binding assay
Outline: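 Competition binding assay run by a contract lab. Each kinase was expressed as a fusion to T7 phage, full-length for small kinases and catalytic domain for large ones. Phage were mixed with an immobilized known kinase inhibitor on streptavidin magnetic beads and with test compound at a single 1 μM. Kinase/phage still bound to the beads was quantified by qPCR and expressed as % of DMSO control.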

[16] = target: Dual specificity tyrosine-phosphorylation-regulated kinase 3 (Homo sapiens) (UniProt O43781); assay: Inhibition of DYRK3 assessed as remaining enzyme activity at 1 uM relative to DMSO
Outline: (§3)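 Radiometric kinase assay run robotically at room temperature for 30 min, linear in time and enzyme. Conditions: 10 mM magnesium acetate, [γ-33P]ATP (800 cpm/pmol) at 5, 20 or 50 μM per kinase, at or below its ATP Km. Started with MgATP and stopped with orthophosphoric acid, then spotted on P81 filters. Reported as mean % activity of duplicates versus DMSO controls.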

[17] = target: Serine/threonine-protein kinase Nek6 (Homo sapiens) (UniProt Q9HC98); assay: Inhibition of NEK6 assessed as remaining enzyme activity at 1 uM relative to DMSO; outline: as §2
[18] = target: Inhibitor of nuclear factor kappa-B kinase subunit beta (Homo sapiens) (UniProt O14920); assay: Inhibition of IKK-beta assessed as remaining enzyme activity at 1 uM relative to DMSO; outline: as §3
[19] = target: SRSF protein kinase 1 (Homo sapiens) (UniProt Q96SB4); assay: Inhibition of SRPK1 assessed as remaining enzyme activity at 1 uM relative to DMSO
[20] = target: Proto-oncogene tyrosine-protein kinase Src (Homo sapiens) (UniProt P12931); assay: Inhibition of Src assessed as remaining enzyme activity at 1 uM relative to DMSO
[21] = target: Insulin-like growth factor 1 receptor (Homo sapiens) (UniProt P08069); assay: Inhibition of IGF-1R assessed as remaining enzyme activity at 1 uM relative to DMSO; outline: as §1
[22] = target: Mitogen-activated protein kinase 1 (Homo sapiens) (UniProt P28482); assay: Inhibition of ERK2 assessed as remaining enzyme activity at 1 uM relative to DMSO; outline: as §3
[23] = target: Mitogen-activated protein kinase 11 (Homo sapiens) (UniProt Q15759); assay: Inhibition of p38beta assessed as remaining enzyme activity at 1 uM relative to DMSO
[24] = target: RAC-alpha serine/threonine-protein kinase (Homo sapiens) (UniProt P31749); assay: Inhibition of PKBalpha assessed as remaining enzyme activity at 1 uM relative to DMSO; outline: as §2
[25] = target: Rho-associated protein kinase 2 (Homo sapiens) (UniProt O75116); assay: Inhibition of ROCK2 assessed as remaining enzyme activity at 1 uM relative to DMSO
[26] = target: MAP kinase-activated protein kinase 5 (Homo sapiens) (UniProt Q8IW41); assay: Inhibition of PRAK assessed as remaining enzyme activity at 1 uM relative to DMSO
[27] = target: Glycogen synthase kinase-3 beta (Homo sapiens) (UniProt P49841); assay: Inhibition of GSK3-beta assessed as remaining enzyme activity at 1 uM relative to DMSO; outline: as §1

Chain of MAP kinase-activated protein kinase 5 (Homo sapiens) (Q8IW41 whole entry): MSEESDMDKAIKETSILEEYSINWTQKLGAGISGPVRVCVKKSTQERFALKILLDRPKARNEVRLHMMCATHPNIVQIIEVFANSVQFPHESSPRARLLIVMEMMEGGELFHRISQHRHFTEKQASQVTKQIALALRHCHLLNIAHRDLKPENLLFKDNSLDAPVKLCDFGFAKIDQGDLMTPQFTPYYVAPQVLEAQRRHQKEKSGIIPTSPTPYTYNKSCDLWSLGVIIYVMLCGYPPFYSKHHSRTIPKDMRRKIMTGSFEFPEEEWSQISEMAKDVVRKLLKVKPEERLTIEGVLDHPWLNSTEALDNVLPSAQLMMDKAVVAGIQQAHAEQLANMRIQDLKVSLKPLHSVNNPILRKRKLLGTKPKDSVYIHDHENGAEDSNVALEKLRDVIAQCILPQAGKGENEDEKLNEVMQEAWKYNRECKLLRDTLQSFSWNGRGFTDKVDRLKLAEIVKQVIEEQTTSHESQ
Chain of Insulin-like growth factor 1 receptor (Homo sapiens) (P08069 31-736 limits assumed): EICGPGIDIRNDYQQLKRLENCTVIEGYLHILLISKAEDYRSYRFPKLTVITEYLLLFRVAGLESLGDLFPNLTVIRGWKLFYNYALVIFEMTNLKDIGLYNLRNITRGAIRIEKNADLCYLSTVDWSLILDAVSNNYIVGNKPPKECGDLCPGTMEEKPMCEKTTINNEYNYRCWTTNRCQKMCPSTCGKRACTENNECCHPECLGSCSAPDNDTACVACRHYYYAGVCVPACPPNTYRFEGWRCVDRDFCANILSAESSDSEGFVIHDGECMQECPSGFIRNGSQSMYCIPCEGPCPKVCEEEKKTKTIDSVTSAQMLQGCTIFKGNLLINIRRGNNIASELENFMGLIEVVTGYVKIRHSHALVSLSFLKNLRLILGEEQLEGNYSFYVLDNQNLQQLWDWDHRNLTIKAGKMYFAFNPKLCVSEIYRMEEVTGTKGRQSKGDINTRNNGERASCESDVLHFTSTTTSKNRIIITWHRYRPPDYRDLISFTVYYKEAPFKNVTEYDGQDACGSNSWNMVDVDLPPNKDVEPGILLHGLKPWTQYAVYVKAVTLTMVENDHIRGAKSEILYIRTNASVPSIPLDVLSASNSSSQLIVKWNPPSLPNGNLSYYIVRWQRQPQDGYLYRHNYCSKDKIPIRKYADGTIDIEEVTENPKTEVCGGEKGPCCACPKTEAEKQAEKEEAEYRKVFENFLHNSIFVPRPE
Chain of Insulin-like growth factor 1 receptor (Homo sapiens) (P08069 741-1367 limits assumed): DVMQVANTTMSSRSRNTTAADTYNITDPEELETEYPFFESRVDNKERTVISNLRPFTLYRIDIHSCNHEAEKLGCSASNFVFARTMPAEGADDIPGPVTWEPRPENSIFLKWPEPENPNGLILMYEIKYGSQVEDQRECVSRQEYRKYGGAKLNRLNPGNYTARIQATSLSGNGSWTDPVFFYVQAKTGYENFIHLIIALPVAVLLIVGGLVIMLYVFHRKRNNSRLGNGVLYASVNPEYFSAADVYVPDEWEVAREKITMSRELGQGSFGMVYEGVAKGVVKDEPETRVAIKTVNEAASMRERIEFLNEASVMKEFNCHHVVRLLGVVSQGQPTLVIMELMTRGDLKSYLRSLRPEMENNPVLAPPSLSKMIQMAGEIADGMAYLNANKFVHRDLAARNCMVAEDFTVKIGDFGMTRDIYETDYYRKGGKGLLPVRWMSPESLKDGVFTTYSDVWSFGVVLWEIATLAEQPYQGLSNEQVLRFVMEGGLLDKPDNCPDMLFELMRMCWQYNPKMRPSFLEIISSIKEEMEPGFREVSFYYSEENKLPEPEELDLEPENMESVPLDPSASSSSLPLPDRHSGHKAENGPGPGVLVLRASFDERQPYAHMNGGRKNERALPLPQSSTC
Chain of SRSF protein kinase 1 (Homo sapiens) (Q96SB4 whole entry): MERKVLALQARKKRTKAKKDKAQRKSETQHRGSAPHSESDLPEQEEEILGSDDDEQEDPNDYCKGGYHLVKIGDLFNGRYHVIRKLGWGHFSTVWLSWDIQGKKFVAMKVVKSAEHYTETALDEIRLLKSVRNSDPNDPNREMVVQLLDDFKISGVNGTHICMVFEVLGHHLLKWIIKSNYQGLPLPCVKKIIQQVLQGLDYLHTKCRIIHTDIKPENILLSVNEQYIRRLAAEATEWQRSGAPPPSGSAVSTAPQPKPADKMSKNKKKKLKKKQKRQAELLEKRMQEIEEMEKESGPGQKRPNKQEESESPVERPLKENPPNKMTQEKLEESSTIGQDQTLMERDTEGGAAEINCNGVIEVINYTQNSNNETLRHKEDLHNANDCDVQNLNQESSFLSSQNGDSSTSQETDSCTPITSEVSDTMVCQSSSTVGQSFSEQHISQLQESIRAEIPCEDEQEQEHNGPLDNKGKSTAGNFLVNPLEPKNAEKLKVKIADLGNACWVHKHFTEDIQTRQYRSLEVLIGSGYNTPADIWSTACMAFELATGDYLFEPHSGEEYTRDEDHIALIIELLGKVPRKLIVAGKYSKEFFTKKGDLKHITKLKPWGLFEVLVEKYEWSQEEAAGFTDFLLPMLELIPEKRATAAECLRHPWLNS
Chain of Glycogen synthase kinase-3 beta (Homo sapiens) (P49841 whole entry, looked up): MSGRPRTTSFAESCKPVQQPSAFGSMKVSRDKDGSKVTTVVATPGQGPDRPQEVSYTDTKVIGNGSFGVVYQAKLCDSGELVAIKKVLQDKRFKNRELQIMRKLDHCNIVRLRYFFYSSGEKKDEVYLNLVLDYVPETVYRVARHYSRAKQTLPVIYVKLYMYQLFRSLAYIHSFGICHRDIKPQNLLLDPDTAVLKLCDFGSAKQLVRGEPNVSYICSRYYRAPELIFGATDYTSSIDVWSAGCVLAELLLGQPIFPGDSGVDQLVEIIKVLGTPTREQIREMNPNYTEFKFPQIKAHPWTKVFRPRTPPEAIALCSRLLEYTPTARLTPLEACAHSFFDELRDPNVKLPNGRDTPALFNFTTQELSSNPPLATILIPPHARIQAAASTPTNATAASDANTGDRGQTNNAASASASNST
Chain of Epithelial discoidin domain-containing receptor 1 (Homo sapiens) (Q08345 whole entry, the tested form may be a part): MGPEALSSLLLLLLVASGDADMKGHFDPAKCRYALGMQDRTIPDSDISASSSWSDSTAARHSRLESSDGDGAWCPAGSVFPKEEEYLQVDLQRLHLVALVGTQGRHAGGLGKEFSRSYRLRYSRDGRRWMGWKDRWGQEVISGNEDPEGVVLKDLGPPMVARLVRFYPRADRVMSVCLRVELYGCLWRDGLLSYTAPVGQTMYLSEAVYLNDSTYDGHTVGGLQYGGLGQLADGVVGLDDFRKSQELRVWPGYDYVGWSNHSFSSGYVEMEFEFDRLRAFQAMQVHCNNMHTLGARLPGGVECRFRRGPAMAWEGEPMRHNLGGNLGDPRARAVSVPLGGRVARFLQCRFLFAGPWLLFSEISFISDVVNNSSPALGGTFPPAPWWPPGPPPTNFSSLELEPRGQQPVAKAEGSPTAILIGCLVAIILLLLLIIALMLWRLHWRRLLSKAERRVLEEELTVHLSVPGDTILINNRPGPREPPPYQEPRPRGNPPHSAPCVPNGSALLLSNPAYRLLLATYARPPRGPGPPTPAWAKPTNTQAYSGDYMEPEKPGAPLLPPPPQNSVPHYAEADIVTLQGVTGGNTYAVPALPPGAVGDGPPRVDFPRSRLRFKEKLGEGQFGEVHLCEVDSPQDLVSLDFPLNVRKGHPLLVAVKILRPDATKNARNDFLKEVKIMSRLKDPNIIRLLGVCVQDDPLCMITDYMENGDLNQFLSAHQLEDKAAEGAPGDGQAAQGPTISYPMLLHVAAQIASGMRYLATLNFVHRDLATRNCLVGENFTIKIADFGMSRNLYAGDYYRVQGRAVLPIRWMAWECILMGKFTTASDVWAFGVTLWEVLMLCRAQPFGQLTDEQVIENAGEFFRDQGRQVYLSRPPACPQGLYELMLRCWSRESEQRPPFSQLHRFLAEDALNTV
Chain of Mitogen-activated protein kinase 11 (Homo sapiens) (Q15759 whole entry): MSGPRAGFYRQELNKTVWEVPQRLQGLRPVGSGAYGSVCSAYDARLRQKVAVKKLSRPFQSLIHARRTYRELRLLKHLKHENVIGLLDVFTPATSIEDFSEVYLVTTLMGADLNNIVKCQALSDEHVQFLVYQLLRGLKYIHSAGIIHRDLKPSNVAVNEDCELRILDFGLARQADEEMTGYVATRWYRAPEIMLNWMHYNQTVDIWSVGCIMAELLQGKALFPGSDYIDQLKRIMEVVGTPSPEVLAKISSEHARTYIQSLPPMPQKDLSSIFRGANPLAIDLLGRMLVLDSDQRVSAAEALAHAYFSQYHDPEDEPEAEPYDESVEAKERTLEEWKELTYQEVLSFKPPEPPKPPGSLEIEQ
Chain of Ribosomal protein S6 kinase beta-1 (Homo sapiens) (P23443 whole entry, looked up): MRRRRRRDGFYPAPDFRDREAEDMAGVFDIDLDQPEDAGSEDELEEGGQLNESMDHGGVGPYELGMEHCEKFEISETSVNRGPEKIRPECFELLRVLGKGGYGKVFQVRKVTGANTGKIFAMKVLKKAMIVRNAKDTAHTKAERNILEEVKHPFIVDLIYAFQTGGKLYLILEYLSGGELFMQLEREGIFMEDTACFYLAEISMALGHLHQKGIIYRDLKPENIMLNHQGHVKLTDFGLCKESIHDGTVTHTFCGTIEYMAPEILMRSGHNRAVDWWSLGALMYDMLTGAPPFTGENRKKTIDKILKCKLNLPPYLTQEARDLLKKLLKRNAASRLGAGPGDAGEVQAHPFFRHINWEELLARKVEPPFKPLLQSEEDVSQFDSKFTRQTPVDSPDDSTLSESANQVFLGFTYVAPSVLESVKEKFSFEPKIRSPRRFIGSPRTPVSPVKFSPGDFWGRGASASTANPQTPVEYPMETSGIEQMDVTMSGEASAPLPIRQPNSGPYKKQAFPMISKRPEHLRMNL
Chain of Serine/threonine-protein kinase Nek6 (Homo sapiens) (Q9HC98 whole entry): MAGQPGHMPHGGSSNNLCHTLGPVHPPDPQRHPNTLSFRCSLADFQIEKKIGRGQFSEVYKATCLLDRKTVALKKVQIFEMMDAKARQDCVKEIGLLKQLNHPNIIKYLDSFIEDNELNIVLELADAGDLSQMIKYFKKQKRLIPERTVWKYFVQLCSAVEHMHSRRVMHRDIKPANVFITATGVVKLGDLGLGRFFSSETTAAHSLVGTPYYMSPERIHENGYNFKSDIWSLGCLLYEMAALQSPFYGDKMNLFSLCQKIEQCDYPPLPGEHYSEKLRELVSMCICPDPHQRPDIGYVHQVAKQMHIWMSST

Q: For `COc1ccccc1-n1c(-c2ccccc2C)cn2c3c(=O)[nH]c(=O)n(C)c3nc12`, which Activity [1] is on record?
A: 106%

Q: And the Activity [2]?
A: 92%

Q: And the Activity [3]?
A: 98%

Q: What about the Activity [4] of the same compound?
A: 87%

Q: What about the Activity [5] of the same compound?
A: 93%

Q: And the Activity [6]?
A: 99%

Q: And the Activity [7]?
A: 102%

Q: What about the Activity [8] of the same compound?
A: 89%

Q: What about the Activity [9] of the same compound?
A: 92%

Q: And the Activity [10]?
A: 78%

Q: What about the Activity [11] of the same compound?
A: 106%

Q: And the Activity [12]?
A: 52%

Q: Which IC50 (Ephrin type-A receptor 5) does the source give for `COc1ccccc1-n1c(-c2cc(O)ccc2C)cn2c3c(=O)[nH]c(=O)n(C)c3nc12` here?
A: 3 nM

Q: And the Activity [13]?
A: 85%

Q: And the Activity [14]?
A: 133%

Q: What about the Activity [15] of the same compound?
A: 1.4%

Q: And the Activity [16]?
A: 96%

Q: What about the Activity [17] of the same compound?
A: 89%

Q: What about the Activity [18] of the same compound?
A: 86%

Q: And the Activity [19]?
A: 94%

Q: What about the Activity [20] of the same compound?
A: 9%

Q: And the Activity [21]?
A: 94%

Q: What about the Activity [22] of the same compound?
A: 93%

Q: And the Activity [23]?
A: 83%

Q: What about the Activity [24] of the same compound?
A: 98%

Q: What about the Activity [25] of the same compound?
A: 77%

Q: And the Activity [26]?
A: 81%

Q: What about the Activity [27] of the same compound?
A: 89%
